Laboratory results: ChEMBL document CHEMBL2057162, “Synthesis and antitumor efficacy of a β-glucuronidase-responsive albumin-binding prodrug of doxorubicin” (J Med Chem, 2012)

Assays:
Mus musculus [1] = experiment: Toxicity in C57BL/6 mouse xenografted with mouse LLC cells assessed as change in body weight at 13.7 umol/kg, iv administered on day 4 and day 11 after tumor transplantation measured on day 17; type: organism-based; details: in vivo
In short: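 Subcutaneous murine LLC-bearing mice given two iv doses on days 4 and 11 after transplantation: 2 × 13.7 μmol/kg doxorubicin or 2 × 43.6 μmol/kg prodrug. Body weight change (%) and mortality recorded, 8 mice per group.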

[2] = test system: Lewis lung carcinoma cell line; experiment: Antiproliferative activity against mouse LLC cells after 48 hrs by XTT assay; type: functional, cell-based
In short: (§1)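 Human H290, MDA-MB-231 and U87-MG and murine LLC tumour cell lines treated 48 h, with or without β-glucuronidase in the culture medium. IC50 derived from cell viability assays; highest tested dose 2 μM.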

[3] = Antiproliferative activity against human NCI-H290 cells after 48 hrs by XTT assay; type: functional, cell-based; details: NCI-H290, 48 h; in short: as §1
Mus musculus [4] = experiment: Nephrotoxicity in C57BL/6 mouse xenografted with mouse LLC cells at 13.7 umol/kg, iv administered on day 4 and day 11 after tumor transplantation measured on day 17 by hematoxylin eosin staining method; type: toxicity, organism-based; details: in vivo
In short: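 Kidneys from LLC-bearing mice dosed iv on days 4 and 11 were sectioned and stained with hematoxylin eosin. Renal tissue examined microscopically alongside untreated controls.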

[5] = Antiproliferative activity against human U87MG cells after 48 hrs by XTT assay; type: functional, cell-based, U-87MG ATCC; details: U-87 MG; in short: as §1
MDA-MB-231 = experiment: Antiproliferative activity against human MDA-MB-231 cells after 48 hrs by XTT assay; type: functional, cell-based; details: MDA-MB-231, 48 h
In short: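 Human MDA-MB-231 tumour cells were exposed to drug for 48 h, with or without β-glucuronidase added to the culture medium. Viability read-out gave IC50 in nM. Highest prodrug concentration tested was 2 μM.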

[6] = test system: Lewis lung carcinoma cell line; experiment: Antitumor activity against mouse LLC cells xenografted in C57BL/6 mouse assessed as decrease in tumor volume at 13.7 umol/kg, iv administered on day 4 and day 11 after tumor transplantation measured on day 17; type: functional
In short: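 Murine LLC tumours grown subcutaneously in mice. Two iv injections on days 4 and 11 after transplantation: doxorubicin 2 × 13.7 μmol/kg, glucuronide prodrugs 2 × 43.6 μmol/kg. T/C = mean relative tumour volume of treated group / mean relative tumour volume of control group. Minimal T/C reported with the day it was reached; 8 mice per group.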

IC50 [2]: 0.207 µM
IC50 (MDA-MB-231): 0.34 µM
SMILES: COc1cccc2c1C(=O)c1c(O)c3c(c(O)c1C2=O)C[C@@](O)(C(=O)CO)C[C@@H]3O[C@H]1C[C@H](N)[C@H](O)[C@H](C)O1 [DOXORUBICIN]
Activity (Mus musculus [1]): -21%
IC50 [3]: 0.32 µM
Activity (Mus musculus [4]): Toxic
IC50 [5]: 0.79 µM
T/C [6]: 31%
